The source of these data is article PMC12744579 (Nanotechnology, Science and Applications, 2025).

SMILES strings stand for the structures.

The nature of data set [1]: In vivo oral gavage study, blood. On the set-up: species or system New Zealand White rabbits. Particulars: male rabbits, 60 g HED. The method, boiled down:
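Male adult New Zealand White rabbits (3.0 ± 0.3 kg) on high-fibre diet, fasted ~16 h, stratified by body weight, n=6/group. Free or pea-protein-nanoparticle-encapsulated test compound was given by oral gavage at 60 g per 70 kg adult HED, scaled by rabbit body-surface-area factors to an individual per-kg dose. Marginal ear vein blood was sampled pre-dose to 24 h (11 time-points); BHB was measured by assay kit.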

For a further data set, the system named is rats. The note with it: 14 to 21 g/kg bw/day; cited from earlier work.

`C[C@@H](O)CC(=O)OCC(O)CO` (stereo partly drawn) [KM, (R)-3-hydroxybutyrate monoglyceride]: the “[BHB]max” value in data set [1] was found to be 1.33 mmol/L. Besides, in data set [1] (blood BHB), the MRT (commonly a mean duration of stay, worked out from the concentration-time curve) was determined as 6.60 h and the time to peak (Tmax) (in general, the time at which the peak concentration occurs) stood at 0.75 h. Moreover, the “systemic toxicity in vivo” value with rats is recorded as “no systemic toxicity”.
